Data as given in ChEMBL document CHEMBL1146622, “Synthesis and biological evaluation of a novel phenyl substituted sydnone series as potential antitumor agents” (2003).

What was measured:
Assay type in all cases: functional, Homo sapiens
NCI-H460 = experiment: In vitro antitumor activity determined against NCI-H460 cells expressed as percent of growth of the treated cells compared to untreated cells; design: concentration or dose not given beside the values
How it was run: (§1)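 NCI 3-cell-line prescreen (MCF7 breast, NCI-H460 lung, SF-268 CNS). Cells inoculated and incubated in microtiter plates, then exposed to test agent at a single concentration for 48 h. Alamar blue end-point read-out. Value is percent growth of treated cells relative to untreated cells.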

SF-268 = experiment: In vitro antitumor activity determined against SF-268 cells expressed as percent of growth of the treated cells compared to untreated cells; design: concentration or dose not given beside the values; how it was run: as §1
MCF7S [1] = experiment: In vitro antitumor activity determined against MCF-7 cells expressed as percent of growth of the treated cells compared to untreated cells; design: concentration or dose not given beside the values; how it was run: as §1
MCF7S [2] = experiment: In vitro antitumor activity determined against MCF-7 cells (breast) expressed as percent of growth of the treated cells compared to untreated cells; how it was run: as §1

| SMILES | Cell growth (NCI-H460) [%] | Cell growth (SF-268) [%] | Cell growth (MCF7S [1]) [%] | Cell growth (MCF7S [2]) [%] |
| --- | --- | --- | --- | --- |
| O=[N+]([O-])c1cc(-[n+]2cc([O-])on2)ccc1N1CCc2ccccc21 | 87 | 96 | 82 | – |
| O=[N+]([O-])c1cc(-[n+]2cc([O-])on2)ccc1N1CCC1 | 95 | 95 | 75 | – |
| O=[N+]([O-])c1cc(-[n+]2cc([O-])on2)ccc1F | 0 | 0 | 0 | – |
| O=[N+]([O-])c1cc(-[n+]2cc([O-])on2)ccc1Cl | 91 | 9 | – | 44 |
| O=[N+]([O-])c1cc(-[n+]2cc([O-])on2)ccc1N1Cc2ccccc2C1 | 76 | 95 | 75 | – |
| CCN(CC)c1ccc(-[n+]2cc([O-])on2)cc1[N+](=O)[O-] | 92 | 95 | 85 | – |
